Experimental data published in BindingDB's records for doi:10.1021/ml100053y (2010).

Molecular target: T1, 5-hydroxytryptamine receptor 1A (Homo sapiens, UniProt P08908)
T1 sequence (P08908 whole entry): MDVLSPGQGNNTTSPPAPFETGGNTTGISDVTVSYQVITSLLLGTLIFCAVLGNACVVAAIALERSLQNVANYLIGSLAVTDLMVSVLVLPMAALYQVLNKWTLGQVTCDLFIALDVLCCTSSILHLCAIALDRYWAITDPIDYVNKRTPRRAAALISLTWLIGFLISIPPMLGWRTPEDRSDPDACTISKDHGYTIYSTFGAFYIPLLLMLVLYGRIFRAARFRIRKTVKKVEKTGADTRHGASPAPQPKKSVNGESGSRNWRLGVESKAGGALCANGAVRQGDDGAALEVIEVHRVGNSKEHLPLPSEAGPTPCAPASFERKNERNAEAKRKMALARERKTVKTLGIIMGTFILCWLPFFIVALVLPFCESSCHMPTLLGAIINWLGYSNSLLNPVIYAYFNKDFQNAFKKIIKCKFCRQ
Test: Displacement of [3H]8-OH-DPAT from human 5HT1A receptor expressed in EBNA gene-positive HEK293 cells after 120 mins
Summary of the method: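 Radioligand competition binding with [3H]-8-hydroxy-DPAT on membranes from transfected HEK-293 EBNA cells expressing h5-HT1AR. Buffer was 50 mM Tris-HCl, 0.5 mM MgSO4, pH 7.4. Ki was obtained from IC50 by the Cheng-Prusoff equation. Values are means ± SEM of 2–4 independent experiments, each run in triplicate.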

Ki | Structure (SMILES)
2.4 nM | CN(C)S(=O)(=O)c1ccc2cccc(N3CCN(CCCCn4c(O)c5n(c4=O)CCC5)CC3)c2c1 [8-{4-[4-(1,3-Dioxotetrahydro-1H-pyrrolo[1,2-c]imidazol-2(3H)-yl)butyl]piperazin-1-yl}-N,N-dimethylnaphthalene-2-sulfonamide]
2.4 nM | O=c1n(CCCCN2CCN(c3cccc4ccccc34)CC2)c(O)c2n1CCC2 [2-[4-(4-Naphthalen-1-yl-piperazin-1-yl)-butyl]-tetrahydro-pyrrolo[1,2-c]imidazole-1,3-dione]
